Source: PubChem BioAssay (several laboratories)
UPR XBP1 act: activators of adaptive XBP1 UPR arm, primary screen, cell-based, CHO-XBP1 luciferase reporter, luminescence, uHTS; IRE1-XBP1 UPR activation; percent of tunicamycin response, DMSO as zero; activation, % at 20 µM; hit rate 0.33% among 330,000;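 active = versus positive control, 20 µM dose yields 30% or more activation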;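 also: 100% = tunicamycin at 10 µg/mL and 0% = DMSO only wells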
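incubation = overnight seeding at 37 °C, 6 h compound treatment at 37 °C | assay system = CHO-XBP1 cells stably carrying IRE1-XBP1-driven luciferase reporter | input = 1000 cells per well | detection = luciferase luminescence | dosing = single point, 20 µM final compound, 1% DMSO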
TLR4-MyD88 BLA: inhibitors of TLR4-MyD88 association in cells, primary screen, cell-based, HeLa CL3-4, BLA complementation, FRET ratio. Toll-like receptor 4 (Homo sapiens) + Myeloid differentiation primary response protein …. HeLa CL3-4 TLR4/MyD88 BLA complementation. inhibition, % at 8.4 µM. hit rate 0.18% among 200,000. AID 861, 2007; in the data active = inhibition above about 25%;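 also: 0% = vehicle and 100% = reference inhibitor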
NOD2-RIPK2 inh: NOD2-RIPK2 binding disruptors in cells, primary screen, fluorescence, CHO cells, BLA complementation. Receptor-interacting serine/threonine-protein kinase 2 (Homo sapiens), O43353. CCF4 ratio. inhibition, % at 4.98 µM. hit rate 0.38% among 360,000; in the data active = inhibition above about 21%;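 also: 0% = vehicle only and 100% = reference blocker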
Target sequence (O43353 whole entry, looked up): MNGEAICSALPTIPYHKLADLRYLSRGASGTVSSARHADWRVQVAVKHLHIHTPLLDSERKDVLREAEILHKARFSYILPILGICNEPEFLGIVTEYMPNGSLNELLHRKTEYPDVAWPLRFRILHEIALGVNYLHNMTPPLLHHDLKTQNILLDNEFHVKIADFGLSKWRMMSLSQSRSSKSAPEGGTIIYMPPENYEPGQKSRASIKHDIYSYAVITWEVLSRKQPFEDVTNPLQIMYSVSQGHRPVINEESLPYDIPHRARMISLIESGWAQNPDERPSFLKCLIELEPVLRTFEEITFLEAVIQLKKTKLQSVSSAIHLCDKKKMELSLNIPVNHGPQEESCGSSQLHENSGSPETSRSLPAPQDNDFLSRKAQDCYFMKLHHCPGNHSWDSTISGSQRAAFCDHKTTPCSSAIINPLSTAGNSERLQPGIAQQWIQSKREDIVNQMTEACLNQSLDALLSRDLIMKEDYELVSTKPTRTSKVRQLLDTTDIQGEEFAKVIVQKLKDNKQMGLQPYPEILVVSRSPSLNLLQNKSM
UPR CHOP act: activators of apoptotic CHOP UPR arm, primary screen, cell-based, CHO-CHOP luciferase reporter, luminescence, uHTS. UPR activation; percent of tunicamycin response over DMSO baseline. activation, % at 10 µM. hit rate 0.34% among 330,000;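 active = at 10 µM dose, activation of 40% or more, normalized to positive control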;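 also: 100% = tunicamycin at 10 µg/mL and 0% = DMSO alone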
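assay system = CHO CHOP reporter cells | amount = 500 CHO-CHOP cells per well | buffer or medium = F12 with 10% FBS | incubation = 16-18 h cell attachment, then 6 h compound exposure, 37 °C | detection = luminescence read with Steady-Glo | read-out = percent activation relative to tunicamycin control | controls = tunicamycin high control, DMSO low control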
TLR9-MyD88 block: inhibitors of TLR9-MyD88 association in cells, primary screen, cell-based, CHO, BLA complementation, fluorescence. Toll-like receptor 9 (Homo sapiens) + Myeloid differentiation primary response protein …. CCF4 FRET ratio. inhibition, % at 4.98 µM. hit rate 0.21% among 340,000. AID 504734, 2011;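 active = inhibition above the mean over all tested compounds plus 3 SD, cut at about 21% in these data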;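 also: 0% = DMSO only wells and 100% = clavulanate BLA inhibitor control wells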
CHOP inh: inhibitors of CHOP promoter induction, primary screen, cell-based, unfolded protein response, luciferase reporter; hit rate 3.8% among 220,000; CHO-K1 CHOP-promoter luciferase, tunicamycin-induced, 15-18 h; AID 2732, 2010; inhibition, % at 10 µM;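 active = compounds that reduced the stress-induced luciferase reporter signal by more than about 70% of percent inhibition, limit read from the data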;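 also: 0% = tunicamycin plus vehicle and 100% = wells without tunicamycin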
CHOP confirm: retest of CHOP induction inhibitors, confirmation, cell-based. hit rate 45% among 2,100. shares compounds with CHOP inh. AID 504437, 2011. inhibition, % at 10 µM. CHO-CHOP promoter luciferase reporter, tunicamycin-induced, luminescence;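 active = mean of three repeat readings of reporter signal inhibition above a set limit, cut at about 70% in these data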;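 also: 0% = tunicamycin plus vehicle and 100% = wells lacking tunicamycin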
UPR CHOP confirm: activators of apoptotic CHOP UPR arm, confirmation, cell-based, CHO-CHOP luciferase reporter, single concentration; shares compounds with UPR CHOP act; CHO-CHOP cells, CHOP-luciferase reporter luminescence; percent of tunicamycin response, DMSO as zero; activation, % at 10 µM; hit rate 64% among 1,000; AID 463112, 2010; in the data active = activation above about 33%;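 also: 0% = DMSO wells and 100% = tunicamycin 10 µg/mL wells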
TLR9-MyD88 cf: TLR9-MyD88 association inhibitors, retest, confirmation, cell-based, CHO, BLA complementation, fluorescence, triplicate; shares compounds with TLR9-MyD88 block; CCF4 FRET ratio; inhibition, % at 4.98 µM; hit rate 51% among 680;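 active = mean inhibition across three repeats above about 21% taken from the earlier screen, limit read from the data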;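 also: blue over green emission ratio reports constitutive TLR9 MyD88 association via BLA complementation; 0% = DMSO vehicle wells and 100% = clavulanate BLA inhibitor wells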
BLA counter-1: beta-lactamase reporter inhibitors in CHO cells, artefact control for TLR9-MyD88 binding inhibitor project, cell-based, fluorescence. hit rate 7% among 680. CHO-BLA cells, CCF4 FRET ratio, BLA reporter. shares compounds with TLR9-MyD88 block. inhibition, % at 4.98 µM;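 active = mean inhibition above a 50% cutoff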;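 also: counterscreen of TLR9-MyD88 hits on CMV-driven BLA in CHO-K1 cells; 0% = DMSO alone and 100% = clavulanate blocking BLA; higher means less blue over green ratio so more BLA blockade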
TLR9 CHO cytotox: CHO cell viability loss – luminescence, single concentration, cytotoxicity control for TLR9-MyD88 binding inhibitor project; shares compounds with TLR9-MyD88 block; AID 588336, 2011; hit rate 39% among 680; TLR9-MyD88 CHO cells cytotoxicity; inhibition, % at 4.98 µM; in the data active = inhibition above about 11%
NOD2 RIPK2 conf: NOD2-RIPK2 binding disruptors, retest, confirmation, fluorescence, CHO cells, BLA complementation, triplicate. inhibition, % at 4.98 µM. shares compounds with NOD2-RIPK2 inh. hit rate 70% among 1,200. CCF4 FRET. AID 624370, 2012;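 active = mean inhibition across replicates above a set limit taken from the earlier primary screen, cut at about 21% in these data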;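 also: 0% = DMSO-only wells and the high end = clavulanate BLA-blocked wells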
BLA counter-2: hits BLA reporter in NOD2-RIPK2 inhibitor counterscreen; hit rate 57% among 1,200; AID 624371; inhibition, % at 4.98 µM; CHO BLA reporter, CCF4 FRET ratio; shares compounds with NOD2-RIPK2 inh;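 active = mean inhibition above the low-control mean inhibition plus three low-control SD, cut at about 11% in these data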;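 also: 0% = DMSO only wells and 100% = clavulanate high control wells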
Active calls of the source: *; · = no result given. The sample as a whole holds a higher share of hits than the screen did.

SMILES	UPR XBP1 act	TLR4-MyD88 BLA	NOD2-RIPK2 inh	UPR CHOP act	TLR9-MyD88 block	CHOP inh	CHOP confirm	TLR9-MyD88 cf	BLA counter-1	TLR9 CHO cytotox	NOD2 RIPK2 conf	BLA counter-2	others
Cc1cccc(NC(=O)c2ccccc2O)c1C	1	8	-2	3	9	36	·	·	·	·	·	·
Nc1c(C(=O)Nc2ccccc2F)sc2nc(-c3cccnc3)ccc12	4	·	21*	4	38*	97*	77*	28*	30	4	46*	64*
CCOc1cc(/C=C\[N+](=O)[O-])ccc1OCC(=O)Nc1ccccc1C	-6	16	89*	-11	20	108*	136*	·	·	·	97*	13*
CN(C)c1ccc(/C=C2\SC(=O)N(CCc3nnc(N)s3)C2=O)cc1	-8	·	24*	-9	5	100*	127*	·	·	·	22*	13*
O=c1oc2ccccc2c(Cl)c1CN1CCCCC1	-10	-7	40*	-10	23*	107*	123*	75*	17	96*	95*	14*
CC(C)c1cccc(-c2ccc3c(c2)S(=O)(=O)c2cccc(C(=O)NCc4ccccc4)c2C3=O)c1	16	·	-6	22	3	·	·	·	·	·	·	·
O=C1CC(Sc2nnnn2-c2ccccc2)C(=O)N1c1cccc(Cl)c1 (configuration not stated)	-7	5	57*	2	22*	110*	111*	11	3	98*	58*	12*
COc1ccc(N2C(=O)CC(Sc3nnnn3-c3ccc(F)cc3)C2=O)cc1 (configuration not stated)	-8	9	41*	4	17	107*	134*	·	·	·	44*	12*
CCCC(=O)OCCNc1cc(Sc2nc3ccccc3[nH]2)c2nonc2c1[N+](=O)[O-]	-9	22	75*	31	32*	110*	138*	68*	11	98*	92*	43*
CC(=O)N1CCN(C(=O)c2cccc(S(=O)(=O)NCc3ccccc3)c2)CC1	-2	·	-3	0	0	·	·	·	·	·	·	·
O=C(NCCOc1ccccc1F)c1cccc(S(=O)(=O)N2CCN(c3ccccc3)CC2)c1	-4	·	3	1	5	·	·	·	·	·	·	·
O=c1c(Cl)c(Cl)cnn1-c1ccccc1	·	24	23*	·	24*	101*	96*	21*	13	98*	35*	9
Cn1c(=O)[nH]c(=O)c2c1nc([N+](=O)[O-])n2Cc1ccccc1	-9	·	59*	-8	22*	106*	121*	26*	10	99*	31*	7
CCOc1ccc(C2C=C(c3ccc(C)cc3)Nc3nnnn32)cc1 (configuration not stated)	6	3	45*	12	62*	107*	77*	-1	-3	2	-4	0
Cc1ccccc1CS(=O)(=O)c1nnc([C@H](Cc2ccccc2)NC(=O)OC(C)(C)C)o1	-7	8	57*	-5	12	112*	136*	·	·	·	50*	2
CCOC(=O)[C@]12CCCC=C1N(Cc1ccco1)C(=O)[C@H](CC(=O)NCCCN1CCCC1=O)C2	·	·	-10	·	·	·	·	·	·	·	·	·
C[C@H](CO)N1C[C@H](C)[C@@H](CN(C)C(=O)C2CC2)OCc2cnnn2CCCC1=O	·	·	-7	·	5	·	·	·	·	·	·	·
Cc1ccc(NN2C(=O)C=C(c3ccccc3)C2=O)cc1	-10	-3	84*	54*	·	107*	-139	·	·	·	86*	1	UPR CHOP confirm=172*
CC(=O)c1sc(NC(=O)c2ccccc2F)nc1-c1ccccc1	5	-2	0	5	-9	-16	·	·	·	·	·	·
O=[N+]([O-])/C=C\c1ccc(N2CCCC2)c(F)c1	·	13	31*	·	13	109*	-40	·	·	·	77*	22*
COC(=O)Nc1ccc(S(=O)(=O)Nc2ccc(C)cc2)cc1	·	-3	·	·	·	14	·	·	·	·	·	·
O=Nc1c(O)n(Cc2ccc(Cl)c(Cl)c2)c2ccccc12	2	7	34*	-1	28*	107*	4	11	11	17*	56*	42*
Cc1cc(CNC[C@H]2O[C@@H](n3ccc(N)nc3=O)[C@H](O)[C@@H]2O)no1	·	·	-1	·	4	·	·	·	·	·	·	·
COc1ccc(CC2S/C(=N/N=C/c3ccc(O)cc3)NC2=O)cc1 (configuration not stated)	2	-12	2	5	-5	2	·	·	·	·	·	·
CC(C)C[C@H]1CNC(=O)C(=O)N1CC1CCN(CC2CCC(C(C)(C)C)CC2)CC1 (some centres not stated)	·	·	-14	·	-5	·	·	·	·	·	·	·
CC(=O)N(C1=C(Cl)C(=O)c2ccccc2C1=O)C1CCCCC1	-1	·	54*	53*	49*	102*	113*	78*	22	100*	92*	34*	UPR CHOP confirm=-9
Cc1ccccc1OCC(O)CN1CCN(CCN2C(=O)c3cccc4cccc(c34)C2=O)CC1 (configuration not stated)	3	12	10	-1	-6	33	·	·	·	·	·	·
